Assay results as given in ChEMBL document CHEMBL5705904 (N Engl J Med, 2016).
Active and inactive are the calls of the source. The calls are words filed in the database; no cut-off is given here.

What was measured:
[1] = Apparent oral clearance in human at 175 mg, po administered for 8 days by LC-MS/MS analysis; assay type: ADME, organism-based; settings: in vivo, time 8 day
Outline: (§1)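 Steady-state plasma sampling on cycle 1 day 8 in patients, predose and 0.25, 0.5, 0.75, 1, 2, 4 and 6 h post-dose, into lithium heparin. Plasma was stored at -80°C. Drug was quantified by validated LC-MS/MS against a stable labeled internal standard, using only values at or above LLOQ and nominal sampling times.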

[2] = Terminal elimination half life in human at 100 mg, po administered for 8 days by LC-MS/MS analysis; assay type: ADME, organism-based; settings: in vivo, time 8 day, read-out: LambdaZ (converted)
[3] = Apparent volume of distribution during terminal phase in human at 250 mg, po administered for 8 days by LC-MS/MS analysis; assay type: ADME, organism-based; settings: in vivo, time 8 day, read-out: Vz/F; outline: as §1
[4] = AUC(0 to infinity) in human at 400 mg, po administered for 8 days by LC-MS/MS analysis; assay type: ADME, organism-based; settings: in vivo, time 8 day; outline: as §1
[5] = Terminal elimination half life in human at 175 mg, po administered for 8 days by LC-MS/MS analysis; assay type: ADME, organism-based; settings: in vivo, time 8 day, read-out: LambdaZ (converted)
[6] = Cmax in human at 100 mg, po administered for 8 days by LC-MS/MS analysis; assay type: ADME, organism-based; settings: in vivo, time 8 day; outline: as §1
[7] = AUC(0 to 6 hrs) in human at 100 mg, po administered for 8 days by LC-MS/MS analysis; assay type: ADME, organism-based; settings: in vivo, time 8 day; outline: as §1
[8] = AUC(0 to infinity) in human at 175 mg, po administered for 8 days by LC-MS/MS analysis; assay type: ADME, organism-based; settings: in vivo, time 8 day; outline: as §1
[9] = AUC(0 to 6 hrs) in human at 400 mg, po administered for 8 days by LC-MS/MS analysis; assay type: ADME, organism-based; settings: in vivo, time 8 day; outline: as §1
[10] = Cmax in human at 250 mg, po administered for 8 days by LC-MS/MS analysis; assay type: ADME, organism-based; settings: in vivo, time 8 day; outline: as §1
[11] = biological target: Tyrosine-protein kinase Lck (Homo sapiens, UniProt P06239); experiment: Inhibition of recombinant LCK (unknown origin) preincubated for 1 hr […] by Z-Lyte assay
Tyrosine-protein kinase Lck, sequence (P06239 whole entry): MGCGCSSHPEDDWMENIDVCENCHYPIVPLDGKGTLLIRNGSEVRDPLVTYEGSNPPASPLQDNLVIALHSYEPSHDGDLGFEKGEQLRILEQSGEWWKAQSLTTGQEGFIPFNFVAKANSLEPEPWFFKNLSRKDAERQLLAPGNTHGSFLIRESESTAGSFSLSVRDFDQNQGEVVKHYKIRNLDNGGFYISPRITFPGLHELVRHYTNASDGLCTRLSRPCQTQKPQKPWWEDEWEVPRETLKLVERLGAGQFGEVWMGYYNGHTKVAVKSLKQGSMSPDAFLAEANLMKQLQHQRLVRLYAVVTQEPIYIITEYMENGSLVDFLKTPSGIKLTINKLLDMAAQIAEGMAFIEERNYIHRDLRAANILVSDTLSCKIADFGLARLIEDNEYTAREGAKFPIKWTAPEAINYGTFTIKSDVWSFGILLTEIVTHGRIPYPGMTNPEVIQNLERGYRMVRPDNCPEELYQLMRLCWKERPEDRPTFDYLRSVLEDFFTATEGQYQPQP
Outline: (§2)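 Recombinant kinase activity was measured by Z'-LYTE with ATP at each enzyme's Km. Inhibitor came from a 10 mM DMSO stock and was tested at 10 concentrations. Compound was preincubated with kinase for 1 h before ATP addition started the reaction, for about 2 h total compound-kinase exposure. IC50 is from 2–3 independent experiments.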

[12] = Cmax in human at 175 mg, po administered for 8 days by LC-MS/MS analysis; assay type: ADME, organism-based; settings: in vivo, time 8 day; outline: as §1
[13] = AUC(0 to 12 hrs) in human at 400 mg, po administered for 8 days by LC-MS/MS analysis; assay type: ADME, organism-based; settings: in vivo, time 8 day; outline: as §1
[14] = biological target: T1, Tyrosine-protein kinase TXK (Homo sapiens, UniProt P42681); experiment: Inhibition of recombinant TXK (unknown origin) preincubated for 1 hr in presence of ATP by Z-Lyte assay
T1 sequence (P42681 whole entry): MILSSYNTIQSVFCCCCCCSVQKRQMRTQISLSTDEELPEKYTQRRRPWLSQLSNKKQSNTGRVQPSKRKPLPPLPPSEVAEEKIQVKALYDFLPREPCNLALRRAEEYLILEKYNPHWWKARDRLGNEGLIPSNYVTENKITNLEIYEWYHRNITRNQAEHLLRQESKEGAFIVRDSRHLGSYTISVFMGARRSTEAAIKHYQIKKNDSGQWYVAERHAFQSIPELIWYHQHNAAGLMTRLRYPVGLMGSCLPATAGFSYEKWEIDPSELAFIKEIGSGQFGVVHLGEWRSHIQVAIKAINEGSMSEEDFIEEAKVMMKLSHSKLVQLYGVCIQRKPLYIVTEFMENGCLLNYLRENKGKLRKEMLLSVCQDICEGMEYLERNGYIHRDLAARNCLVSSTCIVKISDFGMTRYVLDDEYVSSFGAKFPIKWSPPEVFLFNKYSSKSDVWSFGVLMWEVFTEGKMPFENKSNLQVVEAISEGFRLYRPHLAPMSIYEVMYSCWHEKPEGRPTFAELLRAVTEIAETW

[15] = Tmax in human at 400 mg, po administered for 8 days by LC-MS/MS analysis; assay type: ADME, organism-based; settings: in vivo, time 8 day
Outline: (§3)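 Patient plasma sampled on cycle 1 day 8 at predose and 0.25, 0.5, 0.75, 1, 2, 4 and 6 h post-dose, in lithium heparin. […] Tmax read directly from each individual's data; summarized descriptively.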

[16] = Tmax in human at 100 mg, po administered for 8 days by LC-MS/MS analysis; assay type: ADME, organism-based; settings: in vivo, time 8 day; outline: as §3
[17] = AUC(0 to 6 hrs) in human at 100 mg, po BID administered for 8 days by LC-MS/MS analysis; assay type: ADME, organism-based; settings: in vivo, time 8 day; outline: as §1
[18] = Cmax in human at 400 mg, po administered for 8 days by LC-MS/MS analysis; assay type: ADME, organism-based; settings: in vivo, time 8 day; outline: as §1
[19] = AUC(0 to 12 hrs) in human at 250 mg, po administered for 8 days by LC-MS/MS analysis; assay type: ADME, organism-based; settings: in vivo, time 8 day; outline: as §1
[20] = biological target: Tyrosine-protein kinase Fgr (Homo sapiens, UniProt P09769); experiment: Inhibition of recombinant FGR (unknown origin) preincubated for 1 hr in presence of ATP by Z-Lyte assay; outline: as §2
Tyrosine-protein kinase Fgr, sequence (P09769 whole entry): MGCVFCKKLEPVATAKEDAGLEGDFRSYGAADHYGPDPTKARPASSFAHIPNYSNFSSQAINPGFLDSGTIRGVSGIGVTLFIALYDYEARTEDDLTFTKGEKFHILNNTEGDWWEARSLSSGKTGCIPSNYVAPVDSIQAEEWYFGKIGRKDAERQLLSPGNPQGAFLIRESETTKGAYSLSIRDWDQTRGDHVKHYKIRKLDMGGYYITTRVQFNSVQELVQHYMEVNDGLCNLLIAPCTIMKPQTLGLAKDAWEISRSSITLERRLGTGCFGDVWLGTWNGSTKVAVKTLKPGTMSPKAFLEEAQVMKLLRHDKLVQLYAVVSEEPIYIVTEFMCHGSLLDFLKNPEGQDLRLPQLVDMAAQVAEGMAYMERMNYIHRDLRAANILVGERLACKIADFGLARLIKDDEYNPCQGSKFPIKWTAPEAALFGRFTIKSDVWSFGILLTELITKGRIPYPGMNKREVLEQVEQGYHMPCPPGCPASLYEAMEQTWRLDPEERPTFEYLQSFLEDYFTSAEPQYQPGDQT

[21] = AUC(0 to 12 hrs) in human at 100 mg, po administered for 8 days by LC-MS/MS analysis; assay type: ADME, organism-based; settings: in vivo, time 8 day; outline: as §1
[22] = Drug accumulation in human at 100 to 400 mg, po administered for 6 hrs by LC-MS/MS analysis; assay type: ADME, organism-based; settings: in vivo, dose 100-400 mg
[23] = AUC(0 to 24 hrs) in human at 100 mg, po administered for 8 days by LC-MS/MS analysis; assay type: ADME, organism-based; settings: in vivo, time 8 day; outline: as §1
[24] = Half life in human at 250 mg, po administered for 8 days by LC-MS/MS analysis; assay type: ADME, organism-based; settings: in vivo, time 8 day; outline: as §1
[25] = AUC(0 to 6 hrs) in human at 175 mg, po administered for 8 days by LC-MS/MS analysis; assay type: ADME, organism-based; settings: in vivo, time 8 day; outline: as §1
[26] = biological target: Tyrosine-protein kinase Blk (Homo sapiens, UniProt P51451); experiment: Inhibition of recombinant BLK (unknown origin) preincubated for 1 hr in presence of ATP by Z-Lyte assay; outline: as §2
Tyrosine-protein kinase Blk, sequence (P51451 whole entry): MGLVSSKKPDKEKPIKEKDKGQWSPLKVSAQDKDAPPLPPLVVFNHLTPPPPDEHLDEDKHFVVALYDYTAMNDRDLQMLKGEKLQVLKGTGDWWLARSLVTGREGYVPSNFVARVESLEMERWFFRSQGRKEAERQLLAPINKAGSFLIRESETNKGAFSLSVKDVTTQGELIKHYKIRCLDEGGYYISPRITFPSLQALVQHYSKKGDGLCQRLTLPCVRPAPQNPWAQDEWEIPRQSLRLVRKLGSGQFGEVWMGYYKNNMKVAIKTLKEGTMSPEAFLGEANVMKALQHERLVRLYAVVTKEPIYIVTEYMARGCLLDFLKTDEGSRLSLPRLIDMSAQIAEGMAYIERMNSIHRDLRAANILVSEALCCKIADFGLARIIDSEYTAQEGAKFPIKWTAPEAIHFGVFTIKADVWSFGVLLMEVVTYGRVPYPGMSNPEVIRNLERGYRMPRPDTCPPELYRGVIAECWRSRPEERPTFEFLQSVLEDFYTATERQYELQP

[27] = AUC(0 to 24 hrs) in human at 175 mg, po administered for 8 days by LC-MS/MS analysis; assay type: ADME, organism-based; settings: in vivo, time 8 day; outline: as §1
[28] = AUC(0 to 24 hrs) in human at 250 mg, po administered for 8 days by LC-MS/MS analysis; assay type: ADME, organism-based; settings: in vivo, time 8 day; outline: as §1
[29] = biological target: Tyrosine-protein kinase BTK (Homo sapiens) (UniProt Q06187); settings: Platelet, dose 25-1000 nM, time 30.0 min
Tyrosine-protein kinase BTK (Homo sapiens), sequence (Q06187 whole entry): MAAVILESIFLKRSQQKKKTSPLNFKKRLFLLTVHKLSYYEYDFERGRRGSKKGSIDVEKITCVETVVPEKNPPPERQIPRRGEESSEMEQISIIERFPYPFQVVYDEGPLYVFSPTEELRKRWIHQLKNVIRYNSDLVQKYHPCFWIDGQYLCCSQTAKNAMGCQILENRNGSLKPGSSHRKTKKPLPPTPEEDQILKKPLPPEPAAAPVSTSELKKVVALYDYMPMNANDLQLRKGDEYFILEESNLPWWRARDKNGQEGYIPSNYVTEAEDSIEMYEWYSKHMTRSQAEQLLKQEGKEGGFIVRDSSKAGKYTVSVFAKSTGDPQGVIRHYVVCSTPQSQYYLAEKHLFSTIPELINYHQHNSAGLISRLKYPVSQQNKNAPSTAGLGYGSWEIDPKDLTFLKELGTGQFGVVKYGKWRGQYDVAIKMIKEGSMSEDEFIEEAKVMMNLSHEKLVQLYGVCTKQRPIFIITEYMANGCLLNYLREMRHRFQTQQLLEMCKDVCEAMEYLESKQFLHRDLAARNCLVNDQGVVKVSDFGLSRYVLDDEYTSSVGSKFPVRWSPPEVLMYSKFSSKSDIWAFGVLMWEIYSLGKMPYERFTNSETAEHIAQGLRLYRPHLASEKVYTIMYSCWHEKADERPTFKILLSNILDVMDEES

[30] = biological target: Proto-oncogene tyrosine-protein kinase Src (Homo sapiens, UniProt P12931); experiment: Inhibition of recombinant SRC (unknown origin) preincubated for 1 hr in presence of ATP by Z-Lyte assay
Proto-oncogene tyrosine-protein kinase Src, sequence (P12931 2-536 limits assumed): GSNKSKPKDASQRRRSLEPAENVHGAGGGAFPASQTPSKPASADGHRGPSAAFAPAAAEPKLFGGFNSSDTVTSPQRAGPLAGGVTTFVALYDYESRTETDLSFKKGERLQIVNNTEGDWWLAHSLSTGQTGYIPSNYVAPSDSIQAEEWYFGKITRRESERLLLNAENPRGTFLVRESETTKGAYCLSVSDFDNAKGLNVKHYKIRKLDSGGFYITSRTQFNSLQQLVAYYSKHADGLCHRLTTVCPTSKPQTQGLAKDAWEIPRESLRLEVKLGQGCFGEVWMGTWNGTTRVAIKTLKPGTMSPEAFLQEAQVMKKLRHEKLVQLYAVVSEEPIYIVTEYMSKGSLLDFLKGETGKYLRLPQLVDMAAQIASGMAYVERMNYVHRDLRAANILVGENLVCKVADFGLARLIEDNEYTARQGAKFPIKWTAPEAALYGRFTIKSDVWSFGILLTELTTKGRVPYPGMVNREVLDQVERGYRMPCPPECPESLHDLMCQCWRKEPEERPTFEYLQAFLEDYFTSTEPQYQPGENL

[31] = AUC(0 to infinity) in human at 100 mg, po administered for 8 days by LC-MS/MS analysis; assay type: ADME, organism-based; settings: in vivo, time 8 day; outline: as §1

**Q.** Which results are given for CC#CC(=O)N1CCC[C@H]1c1nc(-c2ccc(C(=O)Nc3ccccn3)cc2)c2c(N)nccn12 [ACALABRUTINIB]?
**A.** CL/F [1]: 3550 mL/min; k el at 192 h [2]: 0.00017 s⁻¹; Vd/F [3]: 179 L; AUC(0-inf) [4]: 1870 ng·h/mL; k el at 192 h [5]: 0.000194 s⁻¹; Cmax [6]: 529 ng/mL; AUC at 192 h [7]: 584 ng·h/mL; AUC(0-inf) [8]: 1160 ng·h/mL; AUC at 192 h [9]: 1730 ng·h/mL; Cmax [10]: 1350 ng/mL; IC50 [11]: > 1000 nM; Cmax [12]: 805 ng/mL; AUC at 192 h [13]: 1850 ng·h/mL; IC50 [14]: 368 nM; Tmax [15]: 55.2 min; Tmax [16]: 48.6 min; AUC at 192 h [17]: 826 ng·h/mL; Cmax [18]: 902 ng/mL; AUC at 192 h [19]: 2310 ng·h/mL; IC50 [20]: > 1000 nM; AUC at 192 h [21]: 602 ng·h/mL; Drug uptake [22]: Not Active; AUC at 192 h [23]: 603 ng·h/mL; half-life [24]: 56.5 min; AUC at 192 h [25]: 1140 ng·h/mL; IC50 [26]: > 1000 nM; AUC at 192 h [27]: 1160 ng·h/mL; AUC at 192 h [28]: 2310 ng·h/mL; inhibition [29]: inactive; IC50 [30]: > 1000 nM; AUC(0-inf) [31]: 603 ng·h/mL
